Screens (PubChem BioAssay)
The list is not random: actives were taken first. Their share in the collection is about 2.7%.
S100A4 inh HTS: inhibitors of S100A4-myosin IIA peptide binding, primary screen, biochemical, fluorescence polarization, TAMRA-MyoIIA peptide | Protein S100-A4 (Homo sapiens), P26447 | 360,000 compounds, 0.14% hits | inhibition, % at 10.7 µM;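 active means mean inhibition of at least 70% across replicates, with every replicate also reaching that level; inconclusive means mean inhibition reaches 70% but some replicates fall short; inactive means mean inhibition below 70%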
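incubation = readout 5 min after mixing, signal stable up to 60 min | system = S100A4 monomer protein | buffer or medium = HEPES pH 7.2 with CaCl2, KCl, NaCl, DTT, Triton | benchmarks = neutral control DMSO, positive control TFP | also added = fluorescent myosin IIA peptide, 5 nM | compound dosing = one concentration per compound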
SIRT5 inh: SIRT5 desuccinylase inhibitors, primary screen, biochemical, fluorescence imaging, single point, set 5. NAD-dependent protein deacylase sirtuin-5, mitochondrial (Homo sapiens), Q9NXA8. Purified SirT5, succinyl-peptide AMC, trypsin-coupled fluorescence. inhibition, % at 15 µM. 330,000 compounds, 1.1% hits. AID 652115, 2013; in the data active means inhibition above about 15%; inconclusive means no clear call, values can overlap the other calls
CaV13 FRET inh: Primary screen for inhibitors of IQ motif and Ca2+-dependent inactivation inhibitor domain binding in CACNA1D, Förster resonance energy transfer in living cells, …; 340,000 compounds, 0.098% hits; HEK cells, CFP/YFP FRET ICDI-IQ, plate reader, 10 min; percent FRET-ratio fall versus neutral wells; inhibition, % at 12.3 µM;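 active means mean replicate inhibition of at least 30% and at least 1% of replicates passing that level; inconclusive means only one of the two criteria is met; inactive means neither criterion is met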;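 further: 0% = median of the neutral control wells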
DENV2 CPE: inhibitors of DENV2 cytopathic effect, primary screen, cell-based, plate reader, single concentration; DENV2-infected cells, cytopathic effect rescue; CPE inhibition, % at 9.99 µM; 350,000 compounds, 1.7% hits; in the data active means CPE inhibition above about 20%, passing the limit was not always enough; inconclusive means no clear call, values can overlap the other calls; tested in BHK-21 cells;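 further: 0% = median of neutral control wells and 100% = median of positive control wells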
MLL AF4-AF9 inh: inhibitors of AF4 peptide binding to AF9, primary screen, biochemical, AlphaScreen, biotin-AF4 peptide, FLAG-AF9, single point | AID 651704, 2012 | 350,000 compounds, 0.47% hits | inhibition, % at 10 µM;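 active means every replicate reaching a set inhibition limit, whatever the replicate mean, cut at about 25% in these data; inconclusive means mean inhibition reaches that limit but some replicates miss it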;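 further: 0% = plate neutral control median and 100% = total signal loss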
Target sequence (P42568 whole entry, looked up): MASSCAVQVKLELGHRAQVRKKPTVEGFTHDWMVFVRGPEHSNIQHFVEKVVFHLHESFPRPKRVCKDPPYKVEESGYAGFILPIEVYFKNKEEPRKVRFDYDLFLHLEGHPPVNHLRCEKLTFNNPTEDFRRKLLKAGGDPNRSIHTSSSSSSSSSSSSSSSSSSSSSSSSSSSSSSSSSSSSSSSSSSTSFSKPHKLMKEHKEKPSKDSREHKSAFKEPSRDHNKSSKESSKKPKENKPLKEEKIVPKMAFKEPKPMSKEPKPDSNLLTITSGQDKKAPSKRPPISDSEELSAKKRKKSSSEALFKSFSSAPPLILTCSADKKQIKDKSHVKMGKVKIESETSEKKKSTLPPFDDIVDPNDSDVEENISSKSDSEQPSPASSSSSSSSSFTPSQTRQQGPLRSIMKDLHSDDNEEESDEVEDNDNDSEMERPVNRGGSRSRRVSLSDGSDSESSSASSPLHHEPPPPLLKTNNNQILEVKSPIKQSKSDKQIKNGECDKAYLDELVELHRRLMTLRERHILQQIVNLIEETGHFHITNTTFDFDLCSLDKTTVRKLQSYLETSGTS
Numbers without * were called inactive.

`COC(=O)[C@]12CCCCC=C1N(Cc1ccc3c(c1)OCO3)C(=O)[C@H](CC(=O)N1CCSCC1)C2` gave S100A4 inh HTS 5, SIRT5 inh -1, CaV13 FRET inh -7, DENV2 CPE 1 and MLL AF4-AF9 inh 6.
Screening C[n+]1c(-c2ccccc2)cc2c(=Cc3ccccc3)c3ccccc3n21 returned S100A4 inh HTS -50, CaV13 FRET inh -7, DENV2 CPE 1 and MLL AF4-AF9 inh 28*.
CO[C@@H]1CN(C)C(=O)c2ccc(NC(=O)C3CCCC3)cc2OC[C@H](C)NC[C@H]1C was read as S100A4 inh HTS 3, SIRT5 inh -1, DENV2 CPE -4 and MLL AF4-AF9 inh -3.
For CC(=O)c1cccc(NC(=O)CCCSc2ccccc2)c1 the results were S100A4 inh HTS -1, SIRT5 inh 16*, CaV13 FRET inh -2, DENV2 CPE 6 and MLL AF4-AF9 inh 0.
`N#Cc1cccnc1N1CCN(C(=O)c2ccccc2)CC1` gave S100A4 inh HTS 7, SIRT5 inh -7, CaV13 FRET inh -4, DENV2 CPE 52* and MLL AF4-AF9 inh 3.
Screening COc1ccccc1/C=N/Nc1cc(C)nc(N2CCOCC2)n1 returned S100A4 inh HTS -16, SIRT5 inh 1, CaV13 FRET inh -21, DENV2 CPE -3 and MLL AF4-AF9 inh 2.
C[C@H]1CN([C@@H](C)CO)S(=O)(=O)c2ccc(C#Cc3cccc(F)c3)cc2O[C@@H]1CN(C)S(=O)(=O)c1ccccc1F was read as S100A4 inh HTS 4, SIRT5 inh 13, DENV2 CPE -3 and MLL AF4-AF9 inh -2.
For COc1ccc(S(=O)(=O)Nc2cccc3c2O[C@@H](CN(C)S(C)(=O)=O)[C@@H](C)CN([C@@H](C)CO)C3=O)cc1 the results were S100A4 inh HTS -3, SIRT5 inh 2, DENV2 CPE 120* and MLL AF4-AF9 inh -4.
Cc1nc(N)nc(N)c1CCCc1ccc(Cl)c(Cl)c1 was read as S100A4 inh HTS -2, SIRT5 inh 15*, CaV13 FRET inh -2, DENV2 CPE -5 and MLL AF4-AF9 inh 10.
C[C@@H]1CN([C@H](C)CO)C(=O)c2cc(NS(=O)(=O)c3cn(C)cn3)ccc2O[C@H]1CN(C)C(=O)Nc1ccc2c(c1)OCO2 was read as S100A4 inh HTS -36, SIRT5 inh -4, DENV2 CPE 3 and MLL AF4-AF9 inh -4.
Screening COc1ccc(NC(=O)N(C)C[C@H]2Oc3cc(-c4ccc(C)cc4)ccc3S(=O)(=O)N([C@@H](C)CO)C[C@@H]2C)cc1 returned S100A4 inh HTS -2, SIRT5 inh 9, DENV2 CPE 7 and MLL AF4-AF9 inh 0.
`COc1cccc(NC(=O)N[C@@H]2C=C[C@@H](CC(=O)NCc3ccncn3)O[C@@H]2CO)c1` gave S100A4 inh HTS 90*, SIRT5 inh 5, DENV2 CPE -4 and MLL AF4-AF9 inh -7.
`CC(=O)Nc1cccc(C(=O)OCC(=O)Nc2ccc(Cl)cn2)c1` gave S100A4 inh HTS -7, SIRT5 inh 4, CaV13 FRET inh -4, DENV2 CPE 56* and MLL AF4-AF9 inh -1.
Screening Cc1nnc(SCC(=O)NCc2ccccc2Cl)[nH]c1=O returned S100A4 inh HTS 0, SIRT5 inh -1, CaV13 FRET inh -4 and MLL AF4-AF9 inh 34*.
CC(C)N1CCc2c(sc(NC(=O)c3ccc(S(=O)(=O)N(C)CC4CCCO4)cc3)c2C(N)=O)C1 (configuration not stated) was read as S100A4 inh HTS -8, SIRT5 inh -2, CaV13 FRET inh -2, DENV2 CPE -7 and MLL AF4-AF9 inh 2.
Screening O=c1oc2cc(O)ccc2cc1-c1nc2ccccc2o1 returned S100A4 inh HTS 2, SIRT5 inh -35, CaV13 FRET inh 38*, DENV2 CPE 6 and MLL AF4-AF9 inh -14.
COc1ccc2c3c(n(C)c2c1)[C@H](CO)N(C(=O)c1ccccn1)CC31CN(C(=O)c2ccccn2)C1 was read as S100A4 inh HTS 21, SIRT5 inh -3, DENV2 CPE -4 and MLL AF4-AF9 inh 2.
`CCOc1ccc(NC(=S)NC23CC4CC(CC(C4)C2)C3)cc1` gave S100A4 inh HTS 1, SIRT5 inh 0, CaV13 FRET inh -3, DENV2 CPE 12 and MLL AF4-AF9 inh -6.
`Cc1ccc(NC(=S)NC(=O)c2cncc(Br)c2)cc1Cl` gave S100A4 inh HTS 3, SIRT5 inh 29*, CaV13 FRET inh -3, DENV2 CPE -2 and MLL AF4-AF9 inh -5.
Screening CCCc1nc2c(C)cc(Br)cn2c1Cc1ccccc1OC returned S100A4 inh HTS -1, SIRT5 inh -3, CaV13 FRET inh -7, DENV2 CPE -5 and MLL AF4-AF9 inh 4.
`CCC(/C=C1\Sc2ccc(OC)cc2N1CC)=C\c1sc2ccc(OC)cc2[n+]1CCCS(=O)(=O)[O-]` gave S100A4 inh HTS 99*, SIRT5 inh -2, CaV13 FRET inh -4, DENV2 CPE -5 and MLL AF4-AF9 inh 3.
For COCC(=O)N(C)C[C@H]1Oc2cc(-c3ccncc3)ccc2S(=O)(=O)N([C@H](C)CO)C[C@H]1C the results were S100A4 inh HTS 0, SIRT5 inh 1, DENV2 CPE 74* and MLL AF4-AF9 inh -6.
C[C@H]1CN([C@@H](C)CO)C(=O)c2cc(NC(=O)Cn3cnnn3)ccc2O[C@@H]1CN(C)Cc1ccc2c(c1)OCO2 was read as S100A4 inh HTS 4, SIRT5 inh 3, DENV2 CPE 0 and MLL AF4-AF9 inh -1.
For CC(=O)N(C)C[C@H]1Oc2cc(C#CCC(C)C)ccc2S(=O)(=O)N([C@H](C)CO)C[C@H]1C the results were S100A4 inh HTS -3, SIRT5 inh -1, DENV2 CPE -10 and MLL AF4-AF9 inh 0.
For C/C(=N\NC(=O)c1ccc(Br)cc1)c1cccc(NC(=O)c2cccnc2)c1 the results were S100A4 inh HTS -2, SIRT5 inh 20*, CaV13 FRET inh -4, DENV2 CPE 5 and MLL AF4-AF9 inh 1.
`Cc1noc(C)c1NC(=O)N(C)C[C@@H]1OCCCC[C@@H](C)Oc2ccc(NS(=O)(=O)c3cn(C)cn3)cc2C(=O)N([C@H](C)CO)C[C@@H]1C` gave DENV2 CPE -6.
For Cc1cc(-c2nc3cccnc3s2)ccc1NS(=O)(=O)c1cccs1 the results were S100A4 inh HTS 3, SIRT5 inh 1, CaV13 FRET inh active, DENV2 CPE 16 and MLL AF4-AF9 inh -10.
O=C(NC1CCCCC1)[C@H]1[C@H](CO)[C@H]2Cn3c(cccc3=O)[C@H]2N1CCc1ccccc1 was read as S100A4 inh HTS 9, SIRT5 inh -1, DENV2 CPE -1 and MLL AF4-AF9 inh -1.
